{
  "source": "paper PMC2193784",
  "about": "(The Journal of Experimental Medicine, 2003)",
  "molecules": {"B1": {"name": "myelin basic protein (protein, UniProt P04370 1-250, looked up)", "Myelin basic protein": "MGNHSGKRELSAEKASKDGEIHRGEAGKKRSVGKLSQTASEDSDVFGEADAIQNNGTSAEDTAVTDSKHTADPKNNWQGAHPADPGNRPHLIRLFSRDAPGREDNTFKDRPSESDELQTIQEDPTAASGGLDVMASQKRPSQRSKYLATASTMDHARHGFLPRHRDTGILDSIGRFFSGDRGAPKRGSGKDSHTRTTHYGSLPQKSQHGRTQDENPVVHFFKNIVTPRTPPPSQGKGGRDSRSGSPMARR"}},
  "key": {"[1]": {"tested_on": "T cells from MBP-primed mice", "conditions": "synthetic peptides; cited from earlier work"}, "I-A^u [2]": {"target": "T1, I-A^u (Mus musculus, UniProt P06344+P14438)", "T1 sequence (P14438 1-227)": "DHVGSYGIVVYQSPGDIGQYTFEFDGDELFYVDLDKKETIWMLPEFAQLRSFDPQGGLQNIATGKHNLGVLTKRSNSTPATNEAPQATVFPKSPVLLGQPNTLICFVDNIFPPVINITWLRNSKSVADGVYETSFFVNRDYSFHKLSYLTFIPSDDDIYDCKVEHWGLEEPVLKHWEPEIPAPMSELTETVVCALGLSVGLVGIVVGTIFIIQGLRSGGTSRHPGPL", "T1 sequence (P06344 28-263)": "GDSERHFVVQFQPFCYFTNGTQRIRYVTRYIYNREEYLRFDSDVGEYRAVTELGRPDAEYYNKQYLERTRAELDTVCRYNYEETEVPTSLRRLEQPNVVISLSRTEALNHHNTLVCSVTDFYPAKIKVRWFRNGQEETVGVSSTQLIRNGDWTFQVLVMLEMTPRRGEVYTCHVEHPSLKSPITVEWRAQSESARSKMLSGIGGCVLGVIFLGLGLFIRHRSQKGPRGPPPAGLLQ", "conditions": "cited from earlier work"}, "I-A^u [3]": {"target": "T1, I-A^u", "conditions": "for Copy/cell: peptides eluted from I-A^u, T cell–depleted B10.PL splenocytes, MBP 95 μg/ml, 16 h, 37°C, based on copy number/cell of MBPAc1-18, determined by comparison to angiotensin control; for times more detected than MBP125–135 peptides: eluted from I-A^u, MBP-pulsed splenocytes", "outline": "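Spleen cells depleted of T cells (2 × 10^6 cells/ml in RPMI) were incubated 16 h at 37°C with MBP (95 μg/ml). I-Au was captured with anti-I-Au antibody on Protein A beads. Peptides were eluted in 10% acetic acid through a 10 kD filter. About 6 × 10^6 cell equivalents were spiked with 2 fmol angiotensin I and run on C18 gradient LC into FT-ICR MS. Amounts were normalized to the angiotensin standard, and identity was confirmed by CAD MS/MS and coelution with synthetic peptide.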"}, "[4]": {"tested_on": "MBPAc1–11-specific TCR Tg T cells", "type": "cell-based, mouse", "conditions": "50 uM peptide; fixed splenocytes; two TCR Tg lines", "outline": "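T cells from MBPAc1–11 TCR transgenic mice were purified with anti-Vα2.3 or anti-Vβ8.1/8.2 and sorted free of I-Au+ cells. They were plated at 2 × 10^5/well in complete RPMI with 50 uM peptide or 95 μg/ml MBP. APCs were 10^6 splenocytes per well, either irradiated live or fixed in 0.1% paraformaldehyde for 5 min at room temperature. Cultures ran 48 h, were pulsed with [3H]-thymidine and harvested 18 h later.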"}, "I-A^u [5]": {"target": "T1, I-A^u", "test": "Dissociation of fluorescein-labeled MBP peptides from soluble I-A^u", "type": "binding", "conditions": "for dissociation kinetics (in words): fluorescein-labeled peptide, soluble I-A^u, 1 h at 37°C, Fig. 2"}, "[6]": {"target": "Detergent soluble I-A^u (mouse)", "test": "dissociation kinetics of fluorescein-labelled peptide"}, "[7]": {"conditions": "by competition for I-A^u binding; cited from earlier work"}, "MBP-specific T cells": {"tested_on": "MBP-specific T cells", "conditions": "B10.PL MBP-deficient shiverer (MBP^−/−) mice; cited from earlier work"}, "[8]": {"conditions": "biphasic dissociation, 1 h incubation at 37°C, pH 5.3, HPSEC fluorescence"}, "[9]": {"conditions": "incubation with I-A^u for 1 h at 37°C"}},
  "note": "Ends that are not written are not given here.",
  "data": [
    {"molecule": "MBP125–135: synthetic peptide; core epitope within MBP121–150 (TAASGGLDVMA; UniProt P04370 125-135, looked up, fragment)", "values": [
      {"measurement": "stimulation of T cells from MBP-primed mice", "setting": "[1]", "result": "stimulated T cells from MBP-primed mice"},
      {"measurement": "affinity for I-A^u (in words)", "setting": "I-A^u [2]", "result": "high affinity for I-A^u"}
    ]},
    {"molecule": "124-137: MBP peptide from the MBP121–150 region eluted from I-A^u (PTAASGGLDVMASQ; UniProt P04370 124-137, looked up, fragment)", "values": [
      {"measurement": "Copy/cell", "setting": "I-A^u [3]", "result": 9.2, "unit": "copy/cell"}
    ]},
    {"molecule": "MBPAc1–11: N-acetylated NH2-terminal MBP epitope, low affinity I-A^u register (Ac-MGNHSGKRELS; UniProt P04370 1-11, looked up, fragment)", "values": [
      {"measurement": "T cell response on fixed APCs (in words)", "setting": "[4]", "result": "responded well"},
      {"measurement": "dissociation kinetics (in words)", "setting": "I-A^u [5]", "result": "monophasic fast dissociation"},
      {"measurement": "binding to I-A^u (in words)", "setting": "I-A^u [2]", "result": "binds I-A^u poorly"}
    ]},
    {"molecule": "MBPAc1–18 (synthetic, fluorescein-labelled) (peptide)", "values": [
      {"measurement": "dissociation half-life, fast phase (t1/2fast)", "setting": "[6]", "result": 3.7, "unit": "h"},
      {"measurement": "dissociation half-life, slow phase (t1/2slow)", "setting": "[6]", "result": 117, "unit": "h"},
      {"measurement": "percent of bound peptide in long-lived complexes", "setting": "[6]", "result": 62, "unit": "%"},
      {"measurement": "percent of bound peptide in short-lived complexes", "setting": "[6]", "result": 38, "unit": "%"},
      {"measurement": "percent of bound peptide in the long phase", "setting": "[6]", "result": 77, "unit": "%"}
    ]},
    {"molecule": "123-136: MBP peptide from the MBP121–150 region eluted from I-A^u (DPTAASGGLDVMAS; UniProt P04370 123-136, looked up, fragment)", "values": [
      {"measurement": "Copy/cell", "setting": "I-A^u [3]", "result": 9.2, "unit": "copy/cell"}
    ]},
    {"molecule": "MBPAc1–11 (synthetic, fluorescein-labelled) (peptide)", "values": [
      {"measurement": "dissociation half-life (t1/2)", "setting": "[6]", "result": 0.5, "unit": "h"}
    ]},
    {"molecule": "rat MBPAc5–20: rat MBP peptide of earlier work (ref 17)", "values": [
      {"measurement": "inhibition of EAE", "setting": "[7]", "result": "inhibited EAE induced by immunization with rat MBPAc1–11"}
    ]},
    {"molecule": "Ac1-20: N-acetylated NH2-terminal MBP peptide eluted from I-A^u (Ac-MGNHSGKRELSAEKASKDGE; UniProt P04370 1-20, looked up, fragment)", "values": [
      {"measurement": "Copy/cell", "setting": "I-A^u [3]", "result": 24.4, "unit": "copy/cell"}
    ]},
    {"molecule": "Ac1-16: N-acetylated NH2-terminal MBP peptide eluted from I-A^u (Ac-MGNHSGKRELSAEKAS; UniProt P04370 1-16, looked up, fragment)", "values": [
      {"measurement": "Copy/cell", "setting": "I-A^u [3]", "result": 18.1, "unit": "copy/cell"}
    ]},
    {"molecule": "120-137: MBP peptide from the MBP121–150 region eluted from I-A^u (IQEDPTAASGGLDVMASQ; UniProt P04370 120-137, looked up, fragment)", "values": [
      {"measurement": "Copy/cell", "setting": "I-A^u [3]", "result": 3.4, "unit": "copy/cell"}
    ]},
    {"molecule": "Ac1-19: N-acetylated NH2-terminal MBP peptide eluted from I-A^u", "values": [
      {"measurement": "Copy/cell", "setting": "I-A^u [3]", "result": 6.7, "unit": "copy/cell"}
    ]},
    {"molecule": "Ac1-22: N-acetylated NH2-terminal MBP peptide eluted from I-A^u (Ac-MGNHSGKRELSAEKASKDGEIH; UniProt P04370 1-22, looked up, fragment)", "values": [
      {"measurement": "Copy/cell", "setting": "I-A^u [3]", "result": 5.7, "unit": "copy/cell"}
    ]},
    {"molecule": "MBP136–146: synthetic peptide; epitope within MBP121–150 (SQKRPSQRSKY; UniProt P04370 136-146, looked up, fragment)", "values": [
      {"measurement": "stimulation of T cells from MBP-primed mice", "setting": "[1]", "result": "stimulated T cells from MBP-primed mice"},
      {"measurement": "affinity for I-A^u (in words)", "setting": "I-A^u [2]", "result": "high affinity for I-A^u"}
    ]},
    {"molecule": "MBPAc1–17: N-acetylated NH2-terminal MBP peptide eluted from I-A^u", "values": [
      {"measurement": "times more detected than MBP125–135 peptides", "setting": "I-A^u [3]", "result": "~20", "unit": "times"}
    ]},
    {"molecule": "MBPAc1–18: N-acetylated NH2-terminal MBP peptide containing both the MBPAc1–11 and MBP5–16 registers", "values": [
      {"measurement": "times more detected than MBP125–135 peptides", "setting": "I-A^u [3]", "result": "~20", "unit": "times"},
      {"measurement": "Copy/cell", "setting": "I-A^u [3]", "result": 622.0, "unit": "copy/cell"},
      {"measurement": "T cell response on fixed APCs (in words)", "setting": "[4]", "result": "respond well"},
      {"measurement": "t1/2fast (rapid-dissociation phase)", "setting": "I-A^u [5]; [8]", "result": 3.7, "unit": "h"},
      {"measurement": "t1/2slow (slow phase)", "setting": "I-A^u [5]; [8]", "result": 117, "unit": "h"},
      {"measurement": "dissociation kinetics (in words)", "setting": "I-A^u [5]", "result": "biphasic kinetics"},
      {"measurement": "peptide bound in long-lived complexes (slow phase)", "setting": "I-A^u [5]; [9]", "result": "~62", "unit": "%"},
      {"measurement": "peptide bound in short-lived complexes (faster phase)", "setting": "I-A^u [5]; [9]", "result": "~38", "unit": "%"},
      {"measurement": "peptide bound in the long phase", "setting": "I-A^u [5]; incubation with I-A^u for 16 h, unpublished data", "result": 77, "unit": "%"}
    ]},
    {"molecule": "MBPAc9–20: MBP peptide (rat) of earlier work (ref 17) (Ac-RHGSKYLATAST; UniProt P02688 10-21, looked up, fragment)", "values": [
      {"measurement": "inhibition of EAE", "setting": "[7]", "result": "inhibited EAE induced by immunization with rat MBPAc1–11"}
    ]},
    {"molecule": "B1", "values": [
      {"measurement": "T cell response after immunization", "setting": "MBP-specific T cells", "result": "strong T cell responses directed toward MBP121–150"}
    ]}
  ]
}
